Laboratory results: ChEMBL document CHEMBL5678798 (Clin Cancer Res, 2009)
pIC50: −log10 of the molar value. Calls of active or inactive are those of the source. The rule behind the calls is not given here.

Columns and labels:
[1] = target: Proto-oncogene tyrosine-protein kinase Src (Homo sapiens, UniProt P12931); assay: Inhibition of SRC1 (unknown origin)
[2] = target: Fibroblast growth factor receptor 4 (Homo sapiens) (UniProt P22455); assay: Inhibition of N-terminal His6-tagged recombinant human FGFR4 (442 to 755 residues) expressed in baculovirus infected Sf21 cells at 3 uM by filter binding assay relative to control
[3] = target: Tyrosine-protein kinase BTK (Homo sapiens, UniProt Q06187); assay: Inhibition of N-terminal His6-tagged recombinant full-length human BTK expressed in baculovirus infected Sf21 cells by filter binding assay
[4] = target: Protein kinase C iota type (Homo sapiens) (UniProt P41743); assay: Inhibition of N-terminal His6-tagged recombinant full-length human PKCiota expressed in Sf21 cells at 0.3 uM by filter binding assay relative to control
How it was run: (§1)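 Outsourced single-concentration screen in a commercial panel of 233 protein kinases, run as radiometric filter-binding activity assays. Test agent was tested at 0.3 or 3 µmol/L, as given in each line, from a 10 mmol/L DMSO stock. Activity is expressed as percent inhibition relative to control.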

[5] = target: PAS domain-containing serine/threonine-protein kinase (Homo sapiens, UniProt Q96RG2); assay: Inhibition of human PASK by filter binding assay
[6] = In vivo inhibition of IGF1R in mouse NIH-3T3/LISN cells implanted in IGF1-stimulated nu/nu CD-1 mouse assessed as reduction in IGF1R phosphorylation at 30 mg/kg, po pretreated for 24 hrs followed by IGF1 stimulation and measured after 10 min […] relative to control; type: functional; details: 24.17 h, time 1450 min
How it was run: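 Time course: tumor-bearing female nu/nu CD-1 mice, three per group, given a single oral 30 mg/kg dose or vehicle. IGF-I given 10 min before blood and tumor collection at each time point. Tumor phospho-IGF-IR/total IGF-IR measured by capture-plate europium phosphotyrosine assay and expressed as % of ligand-stimulated control.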

[7] = Cytotoxicity against human PREC cells assessed as growth inhibition after 72 hrs by CellTiter-Glo assay relative to control; type: toxicity, cell-based; details: read-out: GI
[8] = Inhibition of C-terminal His6-tagged human full length CDK2/N-terminal GST-tagged human full length cyclinA expressed in baculovirus infected Sf21 cells at 0.3 uM by filter binding assay relative to control; details: condition cancer
How it was run: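 Run in an outsourced profiling panel of 233 kinases. Each kinase was tested with radiometric filter-binding activity assays at a single inhibitor concentration of 0.3 µmol/L. Inhibitor stock was 10 mmol/L in DMSO. Inhibition is reported as percent relative to control.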

[9] = Cytotoxicity against HFF cells assessed as reduction in cell viability after 72 hrs by CellTiter-Glo assay; type: toxicity, cell-based; details: human
How it was run: (§2)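 Cells seeded in 96-well plates, left overnight at 37°C, then exposed to a range of test concentrations for 72 h. Viability read by CellTiter-Glo luminescence; IC50 from four-parameter curve fit. Lines kept at 37°C, 5% CO2, in recommended growth medium.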

[10] = target: Fibroblast growth factor receptor 3 (Homo sapiens) (UniProt P22607); assay: Inhibition of N-terminal His6-tagged recombinant human FGFR3 (447 to 761 residues) expressed in Sf21 cells at 3 uM by filter binding assay relative to control
[11] = target: Activated CDC42 kinase 1 (Homo sapiens) (UniProt Q07912); assay: Inhibition of N-terminal GST-tagged recombinant human ACK1 (1 to 389 residues) expressed in baculovirus infected Sf21 cells at 3 uM by filter binding assay relative to control; how it was run: as §1
[12] = target: Mitogen-activated protein kinase kinase kinase 9 (Homo sapiens) (UniProt P80192); assay: Inhibition of N-terminal 6His-tagged recombinant human MLK1 (134 to 414 residues) expressed in baculovirus infected Sf21 cells at 0.3 uM by filter binding assay relative to control; how it was run: as §1
[13] = target: Activin receptor type-1B (Homo sapiens) (UniProt P36896); assay: Inhibition of N-terminal GST-tagged recombinant human ALK4 (150 to end residues) expressed in baculovirus infected Sf21 cells at 3 uM by filter binding assay relative to control; how it was run: as §1
[14] = Antiproliferative activity against human RDES cells assessed as reduction in cell viability after 72 hrs by CellTiter-Glo assay; type: functional, cell-based; details: RD-ES; how it was run: as §2
[15] = target: Receptor tyrosine-protein kinase erbB-4 (Homo sapiens, UniProt Q15303); assay: Inhibition of ErbB4 (unknown origin)
[16] = target: Tyrosine-protein kinase Yes (Homo sapiens) (UniProt P07947); assay: Inhibition of N-terminal His6 tagged recombinant full-length human Yes expressed in baculovirus infected Sf21 cells at 3 uM by filter binding assay relative to control; how it was run: as §1
[17] = target: Protein kinase C alpha type (Homo sapiens) (UniProt P17252); assay: Inhibition of N-terminal His6 tagged recombinant full-length human PKCalpha expressed in baculovirus infected Sf21 cells at 3 uM by filter binding assay relative to control; how it was run: as §1
[18] = target: Insulin receptor (Mus musculus) (UniProt P15208); details: CD-1, dose >= 30.0 mg/kg, route po, time 242.0 min
NCI-H929 = assay: Induction of cell cycle arrest in human NCI-H929 cells assessed as cells accumulation at S phase at 1 umol/L incubated for 48 hrs by propidium iodide staining based flow cytometric analysis (reference value: 15%); type: functional; details: dose 1 µmol/L, at 1 µM
How it was run: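 COLO 205, MCF-7 or NCI-H929 cells seeded in 96-well plates overnight at 37°C, then exposed to DMSO or increasing compound concentrations for 24 or 48 h. Fixed and stained with propidium iodide (Vindelov method), then analysed by flow cytometry for sub-G1, G1, S and G2-M fractions. Experiment repeated twice.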

[19] = Inhibition of C-terminal His6-tagged human full length CDK2/N-terminal GST-tagged human full length cyclinA expressed in baculovirus infected Sf21 cells at 3 uM by filter binding assay relative to control; details: condition cancer
How it was run: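 KinaseProfiler panel of 233 kinases: radiometric filter-binding activity assays with compound at 0.3 or 3 µmol/L. Read-out is percent inhibition.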

[20] = target: Phosphatidylinositol 4,5-bisphosphate 3-kinase catalytic subunit beta isoform (Homo sapiens, UniProt P42338); assay: Inhibition of PI3Kbeta (unknown origin)
[21] = In vivo inhibition of IGF1R in mouse NIH-3T3/LISN cells implanted in IGF1-stimulated nu/nu CD-1 mouse assessed as reduction in IGF1R phosphorylation at 30 mg/kg, po pretreated for 4 hrs followed by IGF1 stimulation and measured after 10 min by […] relative to control; type: functional; details: 4.167 h, time 250 min
How it was run: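 Female nu/nu CD-1 mice, three per group, bearing ~500 mm3 tumors, given one oral dose of compound or vehicle. At 4 h, 10 µg hIGF-I i.v. via tail vein; saline controls. Tumor and blood taken 10 min later. Tumor lysates in RIPA captured on anti-IGF-IR plates and probed with europium anti-phosphotyrosine. Phospho/total IGF-IR expressed as % of ligand-stimulated control. Blood levels by LC-MS/MS.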

[22] = target: MAP kinase-activated protein kinase 2 (Homo sapiens, UniProt P49137); assay: Inhibition of MAPKAPK2 (unknown origin)
Sequence of MAP kinase-activated protein kinase 2 (P49137 whole entry): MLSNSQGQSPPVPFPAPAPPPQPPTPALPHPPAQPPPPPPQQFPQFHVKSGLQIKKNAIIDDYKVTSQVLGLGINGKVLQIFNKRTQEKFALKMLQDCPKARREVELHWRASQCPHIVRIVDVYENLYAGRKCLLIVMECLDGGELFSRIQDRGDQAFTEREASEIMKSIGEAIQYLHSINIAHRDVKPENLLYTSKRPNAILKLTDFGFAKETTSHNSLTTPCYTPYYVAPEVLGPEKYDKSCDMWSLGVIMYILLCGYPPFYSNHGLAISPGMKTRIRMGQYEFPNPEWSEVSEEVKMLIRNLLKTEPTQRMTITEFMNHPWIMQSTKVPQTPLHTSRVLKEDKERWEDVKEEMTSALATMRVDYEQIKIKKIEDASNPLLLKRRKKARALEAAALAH

Sequence of Proto-oncogene tyrosine-protein kinase Src (P12931 2-536 limits assumed): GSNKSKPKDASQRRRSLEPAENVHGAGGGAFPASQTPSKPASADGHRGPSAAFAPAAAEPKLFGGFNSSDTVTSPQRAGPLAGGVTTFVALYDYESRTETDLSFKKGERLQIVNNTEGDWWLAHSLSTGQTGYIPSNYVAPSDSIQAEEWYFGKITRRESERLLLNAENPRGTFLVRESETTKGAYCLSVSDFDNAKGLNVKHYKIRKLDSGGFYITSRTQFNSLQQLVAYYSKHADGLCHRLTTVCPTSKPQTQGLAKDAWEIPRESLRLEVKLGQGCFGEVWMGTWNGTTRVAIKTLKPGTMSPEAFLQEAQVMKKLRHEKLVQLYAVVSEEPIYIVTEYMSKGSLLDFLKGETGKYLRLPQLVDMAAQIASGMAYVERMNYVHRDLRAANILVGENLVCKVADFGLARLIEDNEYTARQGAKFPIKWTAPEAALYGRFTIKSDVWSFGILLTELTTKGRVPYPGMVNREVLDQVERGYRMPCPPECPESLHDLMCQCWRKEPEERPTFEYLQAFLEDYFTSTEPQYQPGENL
Sequence of Tyrosine-protein kinase Yes (Homo sapiens) (P07947 2-543 limits assumed): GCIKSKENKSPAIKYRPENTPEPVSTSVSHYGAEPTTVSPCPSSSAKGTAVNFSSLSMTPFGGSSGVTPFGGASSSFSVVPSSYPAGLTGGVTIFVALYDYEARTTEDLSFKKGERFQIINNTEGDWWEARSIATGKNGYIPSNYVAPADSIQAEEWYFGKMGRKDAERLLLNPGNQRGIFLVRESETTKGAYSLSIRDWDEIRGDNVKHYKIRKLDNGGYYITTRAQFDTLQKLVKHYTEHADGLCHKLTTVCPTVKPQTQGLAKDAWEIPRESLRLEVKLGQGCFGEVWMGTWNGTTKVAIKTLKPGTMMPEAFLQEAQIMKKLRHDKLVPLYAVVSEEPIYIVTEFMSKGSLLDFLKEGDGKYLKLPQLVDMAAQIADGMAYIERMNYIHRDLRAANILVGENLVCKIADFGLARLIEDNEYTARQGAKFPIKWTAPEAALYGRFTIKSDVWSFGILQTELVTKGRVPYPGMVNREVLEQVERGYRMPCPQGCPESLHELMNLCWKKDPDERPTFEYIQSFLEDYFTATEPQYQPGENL
Sequence of Fibroblast growth factor receptor 4 (Homo sapiens) (P22455 22-802 limits assumed): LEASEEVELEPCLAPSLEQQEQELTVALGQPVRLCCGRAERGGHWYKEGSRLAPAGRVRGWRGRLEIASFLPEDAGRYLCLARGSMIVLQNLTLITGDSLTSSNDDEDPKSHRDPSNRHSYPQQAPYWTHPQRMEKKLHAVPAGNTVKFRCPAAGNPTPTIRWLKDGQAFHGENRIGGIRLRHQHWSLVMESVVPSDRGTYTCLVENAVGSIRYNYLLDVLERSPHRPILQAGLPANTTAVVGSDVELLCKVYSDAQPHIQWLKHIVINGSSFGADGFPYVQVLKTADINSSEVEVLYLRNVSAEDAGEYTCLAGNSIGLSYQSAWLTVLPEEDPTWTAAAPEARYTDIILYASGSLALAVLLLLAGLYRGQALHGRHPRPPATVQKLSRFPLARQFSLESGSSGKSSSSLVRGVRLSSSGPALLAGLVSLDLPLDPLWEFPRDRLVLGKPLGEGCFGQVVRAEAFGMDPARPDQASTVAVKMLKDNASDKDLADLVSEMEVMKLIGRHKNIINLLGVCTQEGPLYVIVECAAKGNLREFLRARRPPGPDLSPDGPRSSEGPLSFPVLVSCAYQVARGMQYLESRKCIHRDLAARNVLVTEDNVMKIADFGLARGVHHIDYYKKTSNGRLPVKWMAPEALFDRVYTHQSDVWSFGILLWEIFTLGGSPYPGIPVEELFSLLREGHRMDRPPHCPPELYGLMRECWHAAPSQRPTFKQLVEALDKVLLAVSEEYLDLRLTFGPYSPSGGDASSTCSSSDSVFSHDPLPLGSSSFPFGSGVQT
Sequence of Activin receptor type-1B (Homo sapiens) (P36896 whole entry): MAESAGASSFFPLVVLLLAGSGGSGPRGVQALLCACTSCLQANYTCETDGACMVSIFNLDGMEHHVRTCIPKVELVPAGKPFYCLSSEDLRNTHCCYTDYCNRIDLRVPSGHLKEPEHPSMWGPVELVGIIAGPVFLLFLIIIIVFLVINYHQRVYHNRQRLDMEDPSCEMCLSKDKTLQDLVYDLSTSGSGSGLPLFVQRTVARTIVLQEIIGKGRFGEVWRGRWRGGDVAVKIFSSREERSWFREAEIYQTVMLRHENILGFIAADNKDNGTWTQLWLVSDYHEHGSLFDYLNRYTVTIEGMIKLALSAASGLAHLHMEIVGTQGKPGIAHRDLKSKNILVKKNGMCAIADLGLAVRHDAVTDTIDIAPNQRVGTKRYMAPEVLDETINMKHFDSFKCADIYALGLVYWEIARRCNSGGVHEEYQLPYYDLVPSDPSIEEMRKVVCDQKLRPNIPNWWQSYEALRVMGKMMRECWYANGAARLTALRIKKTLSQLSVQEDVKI
Sequence of PAS domain-containing serine/threonine-protein kinase (Q96RG2 whole entry, the tested form may be a part): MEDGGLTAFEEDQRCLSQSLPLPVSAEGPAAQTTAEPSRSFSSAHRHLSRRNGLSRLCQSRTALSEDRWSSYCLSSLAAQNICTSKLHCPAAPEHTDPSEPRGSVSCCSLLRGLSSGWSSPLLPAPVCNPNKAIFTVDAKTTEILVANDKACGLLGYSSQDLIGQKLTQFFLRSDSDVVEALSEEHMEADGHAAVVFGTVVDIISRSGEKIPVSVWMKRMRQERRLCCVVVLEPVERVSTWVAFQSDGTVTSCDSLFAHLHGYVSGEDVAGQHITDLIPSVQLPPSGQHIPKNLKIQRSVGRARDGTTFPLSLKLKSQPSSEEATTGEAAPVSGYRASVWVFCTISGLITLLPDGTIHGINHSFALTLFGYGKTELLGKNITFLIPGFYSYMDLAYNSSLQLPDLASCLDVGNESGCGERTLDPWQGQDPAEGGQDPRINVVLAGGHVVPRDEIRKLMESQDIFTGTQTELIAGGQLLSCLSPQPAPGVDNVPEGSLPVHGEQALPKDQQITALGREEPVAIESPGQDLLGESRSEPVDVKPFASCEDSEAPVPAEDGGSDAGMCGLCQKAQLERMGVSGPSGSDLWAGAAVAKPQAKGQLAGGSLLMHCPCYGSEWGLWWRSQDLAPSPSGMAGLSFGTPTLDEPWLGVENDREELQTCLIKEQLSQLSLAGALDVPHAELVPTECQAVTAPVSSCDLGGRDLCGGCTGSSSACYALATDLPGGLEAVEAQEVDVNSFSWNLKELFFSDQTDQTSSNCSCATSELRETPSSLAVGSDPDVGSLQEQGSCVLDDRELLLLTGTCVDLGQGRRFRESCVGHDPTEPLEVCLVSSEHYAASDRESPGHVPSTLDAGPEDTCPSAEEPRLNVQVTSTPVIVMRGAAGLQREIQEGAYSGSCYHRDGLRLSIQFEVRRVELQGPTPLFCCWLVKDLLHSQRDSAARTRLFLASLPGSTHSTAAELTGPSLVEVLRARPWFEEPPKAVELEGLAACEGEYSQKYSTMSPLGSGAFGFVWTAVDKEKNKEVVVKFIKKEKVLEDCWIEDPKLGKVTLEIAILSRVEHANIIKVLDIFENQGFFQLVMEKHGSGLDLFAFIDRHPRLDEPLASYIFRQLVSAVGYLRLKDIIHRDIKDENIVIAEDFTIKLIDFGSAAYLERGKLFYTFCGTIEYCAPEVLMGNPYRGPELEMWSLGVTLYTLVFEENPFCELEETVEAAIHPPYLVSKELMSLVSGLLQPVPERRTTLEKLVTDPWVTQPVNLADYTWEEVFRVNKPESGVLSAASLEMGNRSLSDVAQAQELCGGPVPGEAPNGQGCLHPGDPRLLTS
Sequence of Fibroblast growth factor receptor 3 (Homo sapiens) (P22607 23-806 limits assumed): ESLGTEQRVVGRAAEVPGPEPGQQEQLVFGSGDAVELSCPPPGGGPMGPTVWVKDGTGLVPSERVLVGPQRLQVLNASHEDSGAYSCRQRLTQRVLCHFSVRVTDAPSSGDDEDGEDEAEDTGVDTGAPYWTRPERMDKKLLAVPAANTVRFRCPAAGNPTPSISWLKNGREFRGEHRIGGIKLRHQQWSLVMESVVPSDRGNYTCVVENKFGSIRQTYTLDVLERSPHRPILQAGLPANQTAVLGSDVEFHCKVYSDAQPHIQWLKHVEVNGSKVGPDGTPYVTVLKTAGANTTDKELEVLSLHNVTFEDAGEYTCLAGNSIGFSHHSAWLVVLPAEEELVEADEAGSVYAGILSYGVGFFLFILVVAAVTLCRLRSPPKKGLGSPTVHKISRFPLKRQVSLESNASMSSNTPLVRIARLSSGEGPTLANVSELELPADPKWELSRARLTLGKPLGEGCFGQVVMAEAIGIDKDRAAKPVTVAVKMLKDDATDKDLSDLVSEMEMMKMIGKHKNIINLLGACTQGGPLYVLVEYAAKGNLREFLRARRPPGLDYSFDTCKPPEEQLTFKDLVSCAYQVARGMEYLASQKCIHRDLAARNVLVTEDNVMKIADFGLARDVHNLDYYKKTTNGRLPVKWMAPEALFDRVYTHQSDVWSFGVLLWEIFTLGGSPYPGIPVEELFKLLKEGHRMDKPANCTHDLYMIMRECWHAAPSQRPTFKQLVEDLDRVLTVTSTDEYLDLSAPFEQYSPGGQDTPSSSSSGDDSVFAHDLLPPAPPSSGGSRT

`CCc1cc(Nc2nccc(-c3c(-c4ccc(OC)c(C(=O)Nc5c(F)cccc5F)c4)nc4ccccn34)n2)c(OC)cc1N1CCC(N2CCN(S(C)(=O)=O)CC2)CC1` gave a pIC50 [1] of under 5.00, an inhibition [2] of 29% and a pIC50 [3] of 6.45. For the same compound, the inhibition [4] was 0%, the pIC50 [5] was 5.36 and the inhibition in vivo at 30 mg/kg [6] was 76%. The inhibition at 72 h [7] was 45%, the inhibition at 0.3 µM [8] was 2% and the IC50 at 72 h [9] was over 20 µM. It also gave an inhibition [10] of 25%, an inhibition [11] of 34% and an inhibition [12] of 1%. For the same compound, the inhibition [13] was -10%, the pIC50 [14] was 7.21 and the pIC50 [15] was under 4.60. For the same compound, the inhibition [16] was 27%, the inhibition [17] was 1% and the inhibition [18] was “Active”. It also gave an Activity (NCI-H929) of 3%, an inhibition at 3 µM [19] of 8% and a pIC50 [20] of under 5.00. The inhibition in vivo at 30 mg/kg [21] was 99% and the pIC50 [22] was under 4.60.
